The values that follow come from ChEMBL document CHEMBL1149812, “Synthesis of N-aryl-5-amino-4-cyanopyrazole derivatives as potent xanthine oxidase inhibitors” (Eur J Med Chem, 2008).

The structures appear in SMILES notation. Bounds are passed on as bounds.

Series [1] addresses T1, Xanthine dehydrogenase/oxidase (Homo sapiens, UniProt P47989). The experiment in a line: Inhibition of xanthine oxidase at 100 uM.
The test system of series [2] is MCF7. The series can be described thus: Growth inhibition of human MCF7 cells after 48 hrs. The format is functional. To be noted: MCF7, 48 h. Summed up: (§1)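 SRB protein-stain assay following the NCI screening protocol. Cells kept adherent in RPMI-1640 with 5% heat-inactivated FBS, 2 mM glutamine and 50 µg/mL gentamicin at 37 °C under 5% CO2. Seeded at 7.5 × 10^4 cells/mL (NCI-H460) or 1.5 × 10^5 cells/mL (MCF-7, SF-268). Exposed 48 h to five concentrations, top 150 µM, DMSO ≤0.25%. […] Mean ± SEM of 1–6 experiments in duplicate.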

In series [3] the test system is SF-268. The series can be described thus: Growth inhibition of human SF268 cells after 48 hrs. To be noted: SF-268, 48 h. The format is functional. In outline: as §1
Series [4] deals with T1, Xanthine dehydrogenase/oxidase. The experiment in a line: Inhibition of xanthine oxidase. In outline:
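Enzyme preincubated 15 min at room temperature: xanthine oxidase 0.066 U/mL in 50 mM potassium dihydrogen phosphate pH 7.4 with compound in DMSO (1% final). Started with 100 µM xanthine plus 1 mM EDTA. Mean ± SEM of 3 experiments, each in triplicate.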

The test system of series [5] is NCI-H460. The experiment in a line: Growth inhibition of human NCI-H460 cells after 48 hrs. The series is classed as functional. To be noted: NCI-H460, 48 h. Summed up:
as §1

The target in series [6] is T1, Xanthine dehydrogenase/oxidase. The series can be described thus: Activity of xanthine oxidase assessed as change in absorbance per min at 0.1 uM in presence of xanthine. In outline: (§2)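 Kinetic runs: xanthine oxidase (0.066 U/mL) in 50 mM potassium dihydrogen phosphate pH 7.4 preincubated 15 min at room temperature with inhibitor in DMSO (1% final). Started with xanthine at 100, 75, 50 or 25 µM plus 1 mM EDTA. Uric acid formation read at 295 nm over 2 min as ΔA/min. Vmax and Km taken from Lineweaver–Burk plots.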

For series [7] the target is unchanged. The series can be described thus: Activity of xanthine oxidase assessed as change in absorbance per min at 0.025 uM in presence of xanthine. In outline: as §2
Series [8] has the same target. The experiment in a line: Activity of xanthine oxidase assessed as change in absorbance per min at 10 uM in presence of xanthine. Summed up:
as §2

Series [9] has the same target. The series can be described thus: Activity of xanthine oxidase assessed as change in absorbance per min at 40 uM in presence of xanthine. Summed up:
as §2

T1 sequence (P47989 whole entry): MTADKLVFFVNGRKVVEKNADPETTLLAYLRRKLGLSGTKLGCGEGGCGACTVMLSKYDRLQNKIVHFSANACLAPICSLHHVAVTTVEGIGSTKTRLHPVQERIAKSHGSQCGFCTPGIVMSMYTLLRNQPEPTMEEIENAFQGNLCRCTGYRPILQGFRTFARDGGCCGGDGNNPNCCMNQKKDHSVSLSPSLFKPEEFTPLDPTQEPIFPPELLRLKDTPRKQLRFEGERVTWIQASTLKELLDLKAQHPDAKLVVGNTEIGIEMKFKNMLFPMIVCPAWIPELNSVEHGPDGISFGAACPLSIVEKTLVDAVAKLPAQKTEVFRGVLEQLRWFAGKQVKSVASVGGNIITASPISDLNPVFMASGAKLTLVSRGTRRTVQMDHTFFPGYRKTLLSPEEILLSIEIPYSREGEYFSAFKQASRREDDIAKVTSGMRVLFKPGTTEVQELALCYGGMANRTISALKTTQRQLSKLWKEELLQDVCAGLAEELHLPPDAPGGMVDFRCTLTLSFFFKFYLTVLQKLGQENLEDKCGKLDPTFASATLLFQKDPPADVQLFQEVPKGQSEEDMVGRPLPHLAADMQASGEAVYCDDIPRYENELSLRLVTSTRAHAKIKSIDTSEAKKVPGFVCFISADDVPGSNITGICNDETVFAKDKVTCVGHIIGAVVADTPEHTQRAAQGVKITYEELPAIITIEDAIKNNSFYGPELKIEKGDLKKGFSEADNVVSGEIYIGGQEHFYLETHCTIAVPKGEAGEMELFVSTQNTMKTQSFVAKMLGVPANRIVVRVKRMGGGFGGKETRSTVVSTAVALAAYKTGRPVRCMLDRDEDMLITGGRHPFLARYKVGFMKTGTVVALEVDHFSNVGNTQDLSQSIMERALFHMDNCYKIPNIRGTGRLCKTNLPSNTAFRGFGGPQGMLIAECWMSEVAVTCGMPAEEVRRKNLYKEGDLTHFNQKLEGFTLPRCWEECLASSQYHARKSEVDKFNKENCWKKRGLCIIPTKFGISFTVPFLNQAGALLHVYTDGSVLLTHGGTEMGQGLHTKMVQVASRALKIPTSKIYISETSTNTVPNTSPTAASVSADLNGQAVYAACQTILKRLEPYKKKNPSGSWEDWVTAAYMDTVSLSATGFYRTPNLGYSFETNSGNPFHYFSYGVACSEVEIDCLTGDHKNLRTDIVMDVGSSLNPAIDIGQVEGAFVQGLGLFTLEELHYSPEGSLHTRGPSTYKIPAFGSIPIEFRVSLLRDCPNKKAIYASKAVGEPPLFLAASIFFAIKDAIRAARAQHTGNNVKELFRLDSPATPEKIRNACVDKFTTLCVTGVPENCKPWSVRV

Consider `Oc1ncnc2[nH]ncc12` [ALLOPURINOL], for which the inhibition at 100 µM in series [1] is 96.3%.
As for `COc1ccc(-n2ncc3c(N)ncnc32)cc1`, the GI50 in series [2], in [3] and in series [5] was above 150 µM each time. Half-maximal inhibition in series [4] (IC50) was put at 19.6 µM.
In the case of `COC(=O)CNC(=O)c1ccc(-n2ncc3c(N)ncnc32)cc1`, the GI50 in [2], in [3] and in series [5] was above 150 µM throughout. Moreover, the deltaA in series [6] is 0.13; in series [7], 0.16. The same compound gave an IC50 in [4] of 0.08 µM.
`Nc1ncnc2c1cnn2-c1ccc([N+](=O)[O-])cc1` returned an IC50 in series [4] of 2.2 µM.
Still for that read-out and setting: with `Cc1ccc(-n2ncc3c(N)ncnc32)cc1` the figure was 17.4 µM; with `Nc1ncnc2c1cnn2-c1ccc(C(F)(F)F)cc1`, 0.18 µM.
In series [4], `CC(=O)OC[C@H]1O[C@@H](Nc2c(C#N)cnn2-c2ccc(C(=O)O)cc2)[C@H](OC(C)=O)[C@@H](OC(C)=O)[C@@H]1OC(C)=O` showed an IC50 above 100 µM.
On the same count and under the same terms, with `Nc1ncnc2c1cnn2-c1ccc(C(=O)O)cc1` the figure was 81 µM.
As to `N#Cc1cnn(-c2ccc(Cl)cc2)c1N`, the GI50 in series [2], in series [3] and in series [5] was above 150 µM in each case. This compound registered an IC50 in [4] above 100 µM.
Compound `N#Cc1cnn(-c2ccc(C(=O)O)cc2)c1N` showed an IC50 in series [4] of 36.1 µM. Further, the deltaA in series [8] is 0.12; in series [9] it was 0.08.
On to `Cc1ccc(-n2ncc(C#N)c2N)cc1`, for which the GI50 in series [2], in [3] and in series [5] was above 150 µM in each case. The compound also had an IC50 in [4] above 100 µM.
Turning to `COc1ccc(-n2ncc(C#N)c2N)cc1`, the GI50 in [2], in series [3] and in [5] was above 150 µM in each case. Moreover, the IC50 in [4] is above 100 µM.
As to `COc1cccc2c1C(=O)c1c(O)c3c(c(O)c1C2=O)C[C@@](O)(C(=O)CO)C[C@@H]3O[C@H]1C[C@H](N)[C@H](O)[C@H](C)O1` [DOXORUBICIN], the GI50 is 0.0428 µM in [2], 0.093 µM in [3] and 0.094 µM in series [5].
With `N#Cc1ccc(-n2ncc3c(N)ncnc32)cc1`, the IC50 in series [4] stood at 0.4 µM.
As to `N#Cc1cnn(-c2ccc([N+](=O)[O-])cc2)c1N`, the GI50 worked out at 64 µM in series [2], 135 µM in series [3] and 128 µM in series [5]. The compound also displayed an IC50 in [4] above 100 µM.
For `N#Cc1cnn(-c2ccc(C(F)(F)F)cc2)c1N`, in that order: above 150 µM, above 150 µM, above 150 µM and above 100 µM.
For `CC(=O)OC[C@H]1O[C@@H](Nc2ncnc3c2cnn3-c2ccc(C(=O)O)cc2)[C@H](OC(C)=O)[C@@H](OC(C)=O)[C@@H]1OC(C)=O`, in that order: above 150 µM, above 150 µM, above 150 µM and 18.4 µM.
For `N#Cc1ccc(-n2ncc(C#N)c2N)cc1` the same measures were above 150 µM, above 150 µM, above 150 µM and above 100 µM.
Take `COC(=O)CNC(=O)c1ccc(-n2ncc(C#N)c2N)cc1`: the GI50 in series [2], in [3] and in series [5] was above 150 µM in each case. Besides, the IC50 in series [4] is 37.9 µM. Moreover, the deltaA in [8] is on record as 0.23; in series [9] it was 0.09.
